# Screens as filed in PubChem.
# PGC1a Ac signal = raises PGC1a acetylation signal in U2OS cells; activation, % at 15.6 µM; U2OS PGC1a acetylation AlphaScreen, overnight; 350,000 compounds, 0.21% hits; AID 651723;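 active means every replicate reaching activation of at least 50%, whatever the mean replicate activation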;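 further: hits raise the AlphaScreen acetylation signal above neutral controls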
#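 System – flag-PGC1a/GCN5 U2OS cells · Quantity – 7000 U2OS cells per well · Signal – AlphaScreen proximity luminescence, anti-acetyl-lysine antibody · Schedule – overnight compound treatment, 37 °C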
# Hits are given with their value; – = inactive. Only a selection was taken, and hits are over-represented in it overall.
SMILES,PGC1a Ac signal
COc1ccc(/C=N/NC(=O)c2cccnc2)cc1CN1CCOCC1,–
Cc1no[n+]([O-])c1COc1cccc(/C=N/Nc2nncn2N)c1,–
COc1ccc(Nc2nc(N)c(C(=O)c3ccc(OC)cc3)s2)cc1,83
CN1C2C=C3C(C#N)=C(N)C(C#N)(C#N)C(c4ccc(Br)cc4)C3C1CC2 (configuration not stated),–
O=C(CCC1CCN(Cc2ccccc2Cl)CC1)NC1CC1,–
COC(=O)c1nn(-c2ccccc2)ccc1=O,–
CCN1CCN(c2cc(C)c3cc(NC(=O)c4ccc(Br)o4)ccc3n2)CC1,53
Cc1ccc(C(=O)N2CCN(c3ccc(NC(=S)NC(=O)c4cccs4)cc3)CC2)cc1,53
CC(Nc1ccccc1)c1cc(Cl)ccc1O (configuration not stated),–
CCCSc1nnc(Sc2nnnn2-c2ccccc2)s1,84
Cc1ccc(O)c(/C=N/NC(=O)CN2CCCC2)c1,–
CN1CCN(C2=C(Cl)C(=O)N(CCc3ccccc3)C2=O)CC1,–
CCN1C(C#N)=C(C#N)N=C(C)CC1(C)C,–
COc1cc(CN2CC3(CCN(S(=O)(=O)c4cccs4)CC3)c3c(n(C)c4cc(OC)ccc34)[C@H]2CO)cc(OC)c1,63
COc1ccc(NC(=O)CSC2CC(=O)N(c3ccc4c(c3)OCCO4)C2=O)cc1 (configuration not stated),55
Cc1ccc(NC(=S)c2ccncc2)c(C)c1,164
CC(C)(C)NC(=O)Cn1nnc(-c2ccccc2NC(=O)c2ccco2)n1,–
COc1ccc(C(CC(=O)Nc2ccccn2)N2Cc3ccccc3C2=O)cc1 (configuration not stated),–
O=C(CSc1ccc(Cl)cc1)N/N=C/c1ccc([N+](=O)[O-])o1,92
CCN(CC)c1cc(Cl)nc(N)n1,–
CCn1c(C(=O)NC2CCC(C)CC2)cc2sccc21 (configuration not stated),–
C[C@@H]1CN([C@@H](C)CO)C(=O)c2cccc(NC(=O)Nc3ccccc3)c2O[C@H]1CN(C)S(=O)(=O)c1cccs1,–
O=C(NCc1ccc2c(c1)OCO2)c1nc(S(=O)(=O)Cc2ccccc2)ncc1Cl,74
COCc1ccc(CN2CCC(n3nccc3NC(=O)c3ccc4c(c3)OCO4)CC2)o1,54
CN1CCN(/N=C/c2ccc(N(c3ccccc3)c3ccccc3)cc2)CC1,–
SMILES,PGC1a Ac signal
C[C@@H]1CN([C@@H](C)CO)C(=O)CCCn2nncc2CO[C@H]1CN(C)Cc1ccc(O)cc1,–
CCCN(C)C[C@H]1Oc2cc(C#C[C@@H](C)O)ccc2S(=O)(=O)N([C@@H](C)CO)C[C@H]1C,–
Cc1cc(C)cc(N(CC(=O)NC2CC3CCC2C3)S(C)(=O)=O)c1 (configuration not stated),83
Cn1ncc2c(O/N=C(\N)c3ccc(C(F)(F)F)cc3)ncnc21,–
CC(C)CC#Cc1cnc2c(c1)C(=O)N([C@@H](C)CO)C[C@@H](C)[C@H](CN(C)C(=O)c1ccccc1)O2,–
C[C@@H]1CN([C@@H](C)CO)C(=O)CCCn2cc(nn2)CO[C@H]1CN(C)Cc1ccc2c(c1)OCO2,–
COc1ccc(Cl)cc1NC(=O)NCC1CCN(C(=O)OC(C)(C)C)CC1,–
Cc1c(C(=O)Nc2ccc3c(c2)OCCO3)sc2nc(-c3ccccc3)cn12,62
Cc1ccc(C(=O)Cn2c(C(=O)OCCO)cc3ccccc32)cc1,65
Cc1coc2cc3oc(=O)c(CCC(=O)NC4CC4)c(C)c3cc12,57
O=C(Nc1ccc(-c2cn3c(n2)SCC3)cc1)c1ccc2ccccc2n1,–
Cc1cccc(N2C(=O)C(Cl)=C(N3CCOCC3)C2=O)c1,–
O=C(c1cccc([N+](=O)[O-])c1)N1CCc2ccccc21,–
Cc1[nH]nc2ncc(C(=O)c3ccccc3O)cc12,–
Cc1ccc(NC(=O)CN(C)S(=O)(=O)c2cccs2)c(Br)c1,59
Cc1c(C(=O)N2CCN(c3ccccn3)CC2)sc2ncnc(N3CCN(c4ccccc4)CC3)c12,–
COc1ccc(C#Cc2ccc([C@@H]3[C@H](CO)N4CCCCN(C(=O)Nc5ccccc5)C[C@@H]34)cc2)cc1,78
Cc1cccc(CS(=O)(=O)c2nnc([C@H](Cc3ccccc3)NC(=O)OC(C)(C)C)o2)c1,–
COCCNC(=O)C(c1ccc(F)cc1)N(Cc1ccco1)C(=O)CCC(=O)Nc1nccs1 (configuration not stated),–
CS(=O)(=O)Nc1ccc2c(c1)[C@@H]1C[C@H](CC(=O)N3CCc4ccccc4C3)O[C@@H](CO)[C@@H]1O2,–
COC(=O)[C@]1(Cc2ccccc2)N=C(c2ccc(OCCCO)cc2)O[C@@H]1c1ccccc1,77
Cc1ccc(-c2nnc(Nc3ccccc3)c3ccccc23)cc1S(=O)(=O)NCC1CCCO1 (configuration not stated),120
CCN(CC)C(=O)c1sc(NC(=O)c2ccncc2)c(C(=O)OC)c1C,–
COC(=O)[C@@]1(Cc2ccccc2CN=[N+]=[N-])N=C(c2ccc(OCCCO)cc2)O[C@H]1c1ccccc1,66
Cc1nnc2sc(-c3ccc(NC(=O)c4ccc(-c5ccc(Cl)cc5Cl)o4)cc3)nn12,98
SMILES,PGC1a Ac signal
O=C(C[C@@H]1CC[C@@H]2[C@H](COC[C@@H](O)CN2S(=O)(=O)c2ccc(Cl)cc2)O1)N[C@@H]1CCN(Cc2ccccc2)C1,–
CCCCCCC(=O)Nc1ccc(C(=O)N/N=C/c2cccnc2)cc1,417
CCOC(=O)/C(C#N)=C1/C(=O)N(Cc2ccccc2)c2ccccc21,–
CC(C)C#Cc1ccc2c(c1)O[C@@H](CN(C)Cc1ccccc1)[C@@H](C)CN([C@@H](C)CO)S2(=O)=O,–
CCC(C)(C)n1nnnc1C(c1cccnc1)N1CCCC(C)C1 (configuration not stated),–
Cc1ccc(Cl)c(Cn2cnc3c(cnn3C(C)(C)C)c2=O)c1F,–
COc1cccc(N2C(=NC(=O)c3ccccc3)SC3CS(=O)(=O)CC32)c1 (configuration not stated),–
O=C(c1ccccc1Cl)N1CCNCC1,–
C[C@H](CO)N1C[C@H](C)[C@@H](CN(C)CC2CC2)Oc2cc(-c3cccnc3)ccc2S1(=O)=O,–
CCC(=O)NC(c1cccs1)c1ccc2cccnc2c1O (configuration not stated),–
CCN1CC=C2C(C#N)=C(N)C(C#N)(C#N)[C@H](c3cccc(OC)c3OC)[C@H]2C1,–
CC(C)CC#Cc1ccc([C@@H]2[C@H](CO)N3CCCCN(S(=O)(=O)Cc4ccccc4)C[C@@H]23)cc1,61
COC(=O)c1ccc(Cl)c(NC(C)=O)c1,–
COc1ccc(S(=O)(=O)N(C)C[C@H]2Oc3ccc(NC(=O)CCN4CCOCC4)cc3C(=O)N([C@@H](C)CO)C[C@@H]2C)cc1,–
CC(=O)N1/C(=C/c2ccc(N(C)C)cc2)C(=O)c2ccccc21,75
